Reference: PMC4112157 (Bioorganic & medicinal chemistry, 2014)
Entries after “also recorded” stand apart in the source; their conditions may differ. Where two headings read alike, the source gives them in different places.

How the values were obtained:
LOX isozymes = experiment: Lipoxygenase UV-Vis-based IC50 assay, summary over LOX isozymes; assay type: biochemical
s15-LOX-1 = molecular target: T1, s15-LOX-1 (Glycine max, UniProt P08170); experiment: Lipoxygenase UV-Vis-based IC50 assay, s15-LOX-1; assay type: biochemical, soybean
T1 sequence (P08170 1-839): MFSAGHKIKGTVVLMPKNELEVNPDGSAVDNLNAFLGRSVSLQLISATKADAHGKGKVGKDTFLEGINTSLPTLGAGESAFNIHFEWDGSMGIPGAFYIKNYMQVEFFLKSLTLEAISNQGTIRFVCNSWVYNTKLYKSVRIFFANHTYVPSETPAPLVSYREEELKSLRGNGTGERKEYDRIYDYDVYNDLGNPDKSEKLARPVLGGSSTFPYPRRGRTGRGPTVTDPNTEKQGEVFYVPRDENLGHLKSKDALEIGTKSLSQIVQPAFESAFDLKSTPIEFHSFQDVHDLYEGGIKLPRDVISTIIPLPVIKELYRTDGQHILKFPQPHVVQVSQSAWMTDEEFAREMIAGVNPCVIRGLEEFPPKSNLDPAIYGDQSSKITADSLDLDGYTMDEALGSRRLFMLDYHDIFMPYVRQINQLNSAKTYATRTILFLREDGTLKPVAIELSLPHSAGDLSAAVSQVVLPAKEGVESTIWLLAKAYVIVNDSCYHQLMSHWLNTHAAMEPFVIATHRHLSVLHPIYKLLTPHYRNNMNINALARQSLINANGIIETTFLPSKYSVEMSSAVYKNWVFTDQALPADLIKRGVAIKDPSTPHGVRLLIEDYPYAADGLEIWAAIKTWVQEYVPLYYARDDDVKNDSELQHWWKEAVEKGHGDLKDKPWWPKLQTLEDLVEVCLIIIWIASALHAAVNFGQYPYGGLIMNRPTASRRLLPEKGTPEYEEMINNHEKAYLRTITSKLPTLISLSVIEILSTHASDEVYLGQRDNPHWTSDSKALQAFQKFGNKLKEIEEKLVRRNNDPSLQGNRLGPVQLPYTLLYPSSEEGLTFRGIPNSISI

h12-LOX [1] = molecular target: T2, h12-LOX (Homo sapiens, UniProt P18054); experiment: Oxo-lipid substrate activity, h12-LOX; assay type: biochemical
T2 sequence (P18054 1-663): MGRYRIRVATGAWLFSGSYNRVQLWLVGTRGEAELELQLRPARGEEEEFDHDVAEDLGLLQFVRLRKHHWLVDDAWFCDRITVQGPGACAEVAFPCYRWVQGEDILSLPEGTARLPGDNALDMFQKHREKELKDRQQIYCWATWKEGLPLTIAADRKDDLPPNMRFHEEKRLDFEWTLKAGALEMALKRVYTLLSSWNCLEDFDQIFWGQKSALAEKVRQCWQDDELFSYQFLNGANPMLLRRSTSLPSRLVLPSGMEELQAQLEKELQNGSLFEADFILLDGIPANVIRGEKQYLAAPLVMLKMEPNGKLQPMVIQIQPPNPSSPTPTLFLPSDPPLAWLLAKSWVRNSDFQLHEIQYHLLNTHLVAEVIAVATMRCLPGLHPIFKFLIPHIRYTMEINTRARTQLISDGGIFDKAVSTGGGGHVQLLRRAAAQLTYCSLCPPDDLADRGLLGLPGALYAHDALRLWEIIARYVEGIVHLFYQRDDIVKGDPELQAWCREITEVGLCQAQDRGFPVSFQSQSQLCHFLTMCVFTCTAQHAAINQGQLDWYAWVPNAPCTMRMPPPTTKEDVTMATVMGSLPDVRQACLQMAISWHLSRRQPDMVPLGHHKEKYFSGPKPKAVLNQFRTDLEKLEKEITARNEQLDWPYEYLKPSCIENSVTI

h12-LOX [2] = molecular target: T2, h12-LOX; experiment: Steady-state inhibition kinetics, h12-LOX; assay type: biochemical; details: for Ki: 0.4–10 μM AA, 25 mM HEPES pH 8.0, 0.01% Triton X-100, Dixon plot and replot
Method in brief: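 Enzyme added to start the reaction in a stirred cuvette containing 0.4–10 μM arachidonic acid, 25 mM HEPES (pH 8.0) and 0.01% Triton X-100. 12-HpETE formation followed at 234 nm (ε = 25,000 M−1cm−1) across substrate and inhibitor concentrations, with Dixon series at 0.6, 1, 3 and 9 μM AA. Dixon plot and slope-vs-[inhibitor] replot give Kic (dissociation from enzyme) and Kiu (from enzyme–substrate complex).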

h15-LOX-1 [3] = molecular target: T3, h15-LOX-1 (Homo sapiens, UniProt P16050); experiment: Oxo-lipid substrate activity, h15-LOX-1; assay type: biochemical
T3 sequence (P16050 1-662): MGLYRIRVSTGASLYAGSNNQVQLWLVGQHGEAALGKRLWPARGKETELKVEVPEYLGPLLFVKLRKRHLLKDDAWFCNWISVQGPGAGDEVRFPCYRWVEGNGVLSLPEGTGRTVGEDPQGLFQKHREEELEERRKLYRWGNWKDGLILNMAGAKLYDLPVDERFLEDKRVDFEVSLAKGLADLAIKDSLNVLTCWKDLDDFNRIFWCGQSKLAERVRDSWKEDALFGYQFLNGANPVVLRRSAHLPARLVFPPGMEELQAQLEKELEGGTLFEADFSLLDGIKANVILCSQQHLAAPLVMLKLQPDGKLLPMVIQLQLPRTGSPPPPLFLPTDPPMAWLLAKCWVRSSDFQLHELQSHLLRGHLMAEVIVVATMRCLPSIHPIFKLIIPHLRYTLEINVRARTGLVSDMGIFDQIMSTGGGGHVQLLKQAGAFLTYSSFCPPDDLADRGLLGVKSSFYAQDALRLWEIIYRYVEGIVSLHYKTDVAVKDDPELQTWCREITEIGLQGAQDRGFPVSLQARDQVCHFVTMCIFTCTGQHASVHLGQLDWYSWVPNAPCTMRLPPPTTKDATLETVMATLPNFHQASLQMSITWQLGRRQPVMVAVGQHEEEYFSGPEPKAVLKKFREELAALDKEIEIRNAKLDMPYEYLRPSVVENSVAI

h5-LOX = molecular target: T4, h5-LOX (Homo sapiens, UniProt P09917); experiment: Oxo-lipid substrate activity, h5-LOX; assay type: biochemical; details: IC50 assay conditions, 10 μM oxo-lipid, UV-Vis 234/280 nm, LC-MS
T4 sequence (P09917 1-674): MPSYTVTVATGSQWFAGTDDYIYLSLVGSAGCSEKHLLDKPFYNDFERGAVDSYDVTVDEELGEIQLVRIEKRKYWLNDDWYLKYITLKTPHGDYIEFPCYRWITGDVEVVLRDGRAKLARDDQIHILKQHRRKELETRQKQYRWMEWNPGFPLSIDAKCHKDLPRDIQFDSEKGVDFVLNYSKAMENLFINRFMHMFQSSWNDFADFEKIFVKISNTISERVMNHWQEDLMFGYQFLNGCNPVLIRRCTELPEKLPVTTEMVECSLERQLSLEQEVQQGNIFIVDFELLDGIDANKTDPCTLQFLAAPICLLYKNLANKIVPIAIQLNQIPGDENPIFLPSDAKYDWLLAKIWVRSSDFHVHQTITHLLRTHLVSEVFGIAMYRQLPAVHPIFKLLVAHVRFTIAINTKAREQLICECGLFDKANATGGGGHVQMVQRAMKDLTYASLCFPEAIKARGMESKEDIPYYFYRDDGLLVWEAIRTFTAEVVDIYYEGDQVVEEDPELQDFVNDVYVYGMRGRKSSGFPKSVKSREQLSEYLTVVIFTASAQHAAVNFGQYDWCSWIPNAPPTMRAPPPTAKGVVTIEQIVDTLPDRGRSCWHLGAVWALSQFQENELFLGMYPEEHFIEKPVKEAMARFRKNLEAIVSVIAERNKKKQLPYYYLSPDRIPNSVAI

h15-LOX-1 [4] = molecular target: T3, h15-LOX-1; experiment: Incubation activity assay; assay type: biochemical; details: time incubation experiments
cytosolic calcium levels = details: cited from earlier work
[5] = IC50 assay conditions, 10 μM oxo-lipid, UV-Vis 234/280 nm, LC-MS
[6] = incubation conditions, 10 μM, on ice 15 minutes, HPLC and LC-MS
[7] = IC50 assay conditions, 10 μM oxo-lipid, UV-Vis 234/280 nm

Q: For `CCCCCC(=O)/C=C/C=C\CCCCCCCC(=O)O` [13-oxo-ODE, 13-oxo-9,11-(Z,E)-octadecadienoic acid], which IC50 (LOX isozymes; read-out: IC50 for all LOXs, all LOXs studied) is on record?
A: > 100 µM

Q: What about the IC50 (s15-LOX-1) of the same compound?
A: > 100 µM

Q: For `CCCCCC(=O)/C=C/C=C\C/C=C\C/C=C\CCCC(=O)O` [15-oxo-ETE, 15-oxo-5,8,11,13-(Z,Z,Z,E)-eicosatetraenoic acid], which substrate activity (h12-LOX [1]; [5]) is on record?
A: not a substrate

Q: And the substrate activity (h12-LOX [1]; [6])?
A: not a substrate

Q: What about the Ki (h12-LOX [2]; Kic) of the same compound?
A: 0.087 ± 0.008 µM

Q: And the Ki (h12-LOX [2]; Kiu)?
A: 2.1 ± 0.8 µM

Q: And the “mode of inhibition (steady state)” value (h12-LOX [2]; steady state inhibition kinetics)?
A: mixed inhibitor; also recorded: mixed inhibition

Q: And the substrate activity (h15-LOX-1 [3]; [6])?
A: not a substrate

Q: What about the IC50 (LOX isozymes; read-out: IC50 against the other LOX isozymes, LOX isozymes other than h12-LOX) of the same compound?
A: > 25 µM

Q: What about the substrate activity (h5-LOX) of the same compound?
A: multiple oxidation products were formed

Q: What does the source list for `CCCCC/C=C\C/C=C\C/C=C\C=C\C(=O)CCCC(=O)O` [5-oxo-ETE, 5-oxo-6,8,11,14-(E,Z,Z,Z)-eicosatetraenoic acid]?
A: substrate activity (h12-LOX [1]; [5]): no change of absorbance at 234 nm or 280 nm; substrate activity (h15-LOX-1 [3]; [7]): no change of absorbance at 234 nm or 280 nm; substrate activity (h5-LOX): no change of absorbance at 234 nm or 280 nm; IC50 (s15-LOX-1): > 100 µM

Q: Which results are given for `CCCCC/C=C\CC(=O)/C=C/C=C\C/C=C\CCCC(=O)O` [12-oxo-ETE, 12-oxo-5,8,10,14-(Z,Z,E,Z)-eicosatetraenoic acid]?
A: mode of inhibition (time dependence) (h15-LOX-1 [4]): irreversible inhibition; substrate activity (h15-LOX-1 [3]; [7]): no change of absorbance at 234 nm or 280 nm; concentration with calcium effects (as low as) (cytosolic calcium levels): 10 nM; concentration with effects on cytosolic calcium levels (cytosolic calcium levels): 10 µM; substrate activity (h5-LOX): no change of absorbance at 234 nm or 280 nm; IC50 (s15-LOX-1): > 100 µM
